# Experimental data reported in ChEMBL document CHEMBL5107963, “Design, synthesis and anti-mycobacterial evaluation of imidazo[1,2-a]pyridine analogues” (RSC Med Chem, 2022).
# Test system: Mycobacterium tuberculosis
# Test: Anti-mycobacterial activity against Mycobacterium tuberculosis H37Rv incubated for 5 days by alamar blue assay
# Format: functional
# Conditions: 120 h, time 5 day
# How it was run: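 Inoculum from Löwenstein-Jensen culture suspended in Middlebrook 7H9 broth with 0.2% glycerol and 10% OADC, diluted 1:20. Compounds serially diluted in 7H9, final 100 to 0.4 µg/ml. Sealed plates incubated 37°C for 5 days, then Alamar Blue/10% Tween 80 (1:1) added for 24 h. Blue = no growth, pink = growth; MIC is lowest concentration preventing blue-to-pink change.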
row,SMILES,MIC [µg/mL]
1,COc1ccc(-c2cn3cc(C4=CCN(S(=O)(=O)C5CC5)CC4)ccc3n2)cc1OC,12.5
2,CC[C@@H](CO)NCCN[C@@H](CC)CO [ETHAMBUTOL],6.25
3,COc1ccc(-c2cn3cc(C4=CCN(S(=O)(=O)c5ccc(Br)s5)CC4)ccc3n2)cc1OC,3.12
4,COc1ccc(-c2cn3cc(C4=CCN(S(=O)(=O)c5ccc(F)cc5)CC4)ccc3n2)cc1OC,6.25
5,COc1ccc(-c2cn3cc(C4=CCN(C(=O)c5ccccn5)CC4)ccc3n2)cc1OC,100
6,COc1ccc(-c2cn3cc(C4=CCN(C(=O)c5cccc(C(F)(F)F)c5)CC4)ccc3n2)cc1OC,12.5
7,COc1ccc(-c2cn3cc(C4=CCN(S(=O)(=O)c5ccc(C)cc5)CC4)ccc3n2)cc1OC,25
8,COc1ccc(-c2cn3cc(C4=CCN(S(=O)(=O)c5ccc(Cl)s5)CC4)ccc3n2)cc1OC,6.25
9,COc1ccc(-c2cn3cc(C4=CCN(C(=O)c5cccs5)CC4)ccc3n2)cc1OC,25
10,COc1ccc(-c2cn3cc(C4=CCN(C(=O)C5CC5)CC4)ccc3n2)cc1OC,50
11,COc1ccc(-c2cn3cc(C4=CCN(C(=O)COCc5ccccc5)CC4)ccc3n2)cc1OC,50
12,CCCS(=O)(=O)N1CC=C(c2ccc3nc(-c4ccc(OC)c(OC)c4)cn3c2)CC1,12.5
13,COc1ccc(-c2cn3cc(C4=CCN(S(=O)(=O)c5ccc(Br)cc5)CC4)ccc3n2)cc1OC,6.25
14,Nc1ccc(C(=O)O)c(O)c1 [AMINOSALICYLIC ACID],12.5
15,COc1ccc(-c2cn3cc(C4=CCN(S(=O)(=O)c5ccc(C(C)(C)C)cc5)CC4)ccc3n2)cc1OC,6.25
16,COc1ccc(-c2cn3cc(C4=CCN(C(=O)c5ccco5)CC4)ccc3n2)cc1OC,50

row,SMILES,MIC [µg/mL]
1,COc1ccc(-c2cn3cc(C4=CCN(S(=O)(=O)C5CCCC5)CC4)ccc3n2)cc1OC,25
2,COc1ccc(-c2cn3cc(C4=CCN(C(=O)c5cccc(F)c5)CC4)ccc3n2)cc1OC,50
3,COc1ccc(-c2cn3cc(C4=CCN(S(=O)(=O)C5CCCCC5)CC4)ccc3n2)cc1OC,25
4,CCS(=O)(=O)N1CC=C(c2ccc3nc(-c4ccc(OC)c(OC)c4)cn3c2)CC1,12.5
5,COc1ccc(-c2cn3cc(C4=CCN(S(=O)(=O)c5ccccc5)CC4)ccc3n2)cc1OC,25
6,COc1ccc(-c2cn3cc(C4=CCN(C(=O)c5ccccc5F)CC4)ccc3n2)cc1OC,6.25
7,COc1ccc(-c2cn3cc(C4=CCN(C(=O)c5cocn5)CC4)ccc3n2)cc1OC,50
8,COc1ccc(-c2cn3cc(C4=CCN(S(=O)(=O)c5ccc(C(C)=O)cc5)CC4)ccc3n2)cc1OC,6.25
9,COc1ccc(-c2cn3cc(C4=CCN(C(=O)C5CCCCC5)CC4)ccc3n2)cc1OC,50
10,COc1ccc(-c2cn3cc(C4=CCN(C(=O)c5ccc(F)cc5)CC4)ccc3n2)cc1OC,25
11,COc1ccc(-c2cn3cc(C4=CCN(C(=O)C(C)(C)C)CC4)ccc3n2)cc1OC,100
12,COc1ccc(-c2cn3cc(C4=CCN(S(=O)(=O)c5ccc(Cl)cc5)CC4)ccc3n2)cc1OC,6.25
13,COc1ccc(-c2cn3cc(C4=CCN(S(=O)(=O)c5ccc(C(F)(F)F)cc5)CC4)ccc3n2)cc1OC,6.25
14,COc1ccc(-c2cn3cc(C4=CCN(C(C)=O)CC4)ccc3n2)cc1OC,> 100
15,COc1ccc(-c2cn3cc(C4=CCN(S(=O)(=O)c5ccc([N+](=O)[O-])cc5)CC4)ccc3n2)cc1OC,6.25
